Tests used:
[1] = Compound was evaluated for the acute cytotoxicity chinese hamster lung fibroblast like cells after 2 hr exposure in nitrogen at 22 degree Centigrade; type: cell-based, Cricetulus griseus
Method in brief: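 V79 379A Chinese hamster lung fibroblast-like cells, taken from log-phase suspension culture, allowed to attach to glass dishes in Eagle's MEM + 10% fcs at 37 °C for 2-3 h. Exposed to a range of sensitizer concentrations for 2 h at room temperature (22 °C) under N2 + 5% CO2. Sensitizer then replaced with fresh medium, followed by 7 days at 37 °C in air + 5% CO2 and colony scoring. Value is the concentration giving 75% colony-forming survival.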

[2] = Partition coefficient which was measured in octanol-buffer system at pH 7, 22 degree Centigrade; type: physicochemical; details: octanol/water
Method in brief: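 Partition coefficient taken as C(octanol)/C(pH 7 buffer) at 22 °C.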

[3] = Compound was evaluated for the chronic aerobic cytotoxicity in chinese hamster lung fibroblast like cells after 7 days exposure in air at 37 degree Centigrade; type: cell-based, Cricetulus griseus; details: 168 h
Method in brief: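 V79 379A Chinese hamster lung fibroblast-like cells kept in Eagle's MEM with fcs. Cells plated in Petri dishes and held with a range of sensitizer concentrations for 7 days at 37 °C in air plus 5% CO2, then colonies scored. The concentration reducing colony number to 50% was estimated.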

[4] = Sensitizer enhancement ratio was reported at 10E-3 mol/dmE-3 concentration.
Method in brief: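 Asynchronous log-phase V79 379A cells, attached to glass dishes, irradiated at room temperature with 250 kVp X-rays (0.5 mm Cu + 0.8 mm Al filter, 3.26 gray min-1) in the presence of sensitizer, triplicate dishes per point; colonies scored. ER = dose for 10^-2 survival without sensitizer divided by dose with sensitizer, or ratio of final linear survival-curve slopes.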

SMILES | Acute toxicity [1] | Partition coefficient [2] | Cytotoxicity [3] | Ratio [4]
CC(=O)Nc1nc(N2CCN(C)CC2)c(Cl)nc1[N+](=O)[O-] | 0.16 mM | 3.18 | 25 µM | 1.5
COC(=O)c1nc(NCC(O)CO)cnc1[N+](=O)[O-] (stereo not given) | > 5 mM | 0.79 | > 500 µM | 1.3
CC(=O)Nc1nc(NC(CO)C(O)CO)c(Cl)nc1[N+](=O)[O-] (stereo not given) | > 3.3 mM | 0.22 | 400 µM | 1.35
CC(=O)Nc1nc(NCC(O)CO)c(Cl)nc1[N+](=O)[O-] (stereo not given) | 4 mM | 1.01 | 96 µM | 1.3
O=[N+]([O-])c1nccnc1NCC(O)CO (stereo not given) | 0.7 mM | 0.32 | 27 µM | 1.71
COCC(O)Cn1ccnc1[N+](=O)[O-] (stereo not given) [MISONIDAZOLE] | 30 mM | 0.48 | 1300 µM | 
Nc1nc(NCCO)c(Cl)nc1[N+](=O)[O-] | > 3 mM | 1.32 | 260 µM | 1.22
Nc1nc(NCC(O)CO)c(Cl)nc1[N+](=O)[O-] (stereo not given) | > 4 mM | 0.6 | 580 µM | 1.25
O=[N+]([O-])c1cnc(NC(CO)C(O)CO)cn1 (stereo not given) | > 5 mM | 0.13 | 650 µM | 1.1
